Values after ≈ are worked out from the molar mass of the structure shown. Active and inactive are the calls of the source. The calls are words filed in the database; no cut-off is given here.
Tests used:
Mus musculus [1] = assay: Neurotoxicity in mouse at 300 mg/kg after 4 hrs; type: toxicity, organism-based; set-up: dose 300 mg/kg; conditions: in vivo
Outline: (§1)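 Mice dosed intraperitoneally at 30, 100 and 300 mg/kg; 1a and 1b given as hydrochloride salts. Observed 0.5 and 4 h after dosing. Value is number of animals showing neurological deficit over number dosed. Deaths also recorded.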

Mus musculus [2] = assay: Neurotoxicity in mouse at 100 mg/kg after 4 hrs; type: toxicity, organism-based; set-up: dose 100 mg/kg; conditions: in vivo; outline: as §1
Mus musculus [3] = assay: Neurotoxicity in mouse at 100 mg/kg after 0.5 hrs; type: toxicity, organism-based; set-up: dose 100 mg/kg; conditions: in vivo; outline: as §1
[4] = system: Mycobacterium tuberculosis; assay: Antimycobacterial activity against Mycobacterium tuberculosis H37Rv at 6.25 ug/ml by broth microdilution assay; type: functional
Outline: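 Single-concentration screen at 6.25 µg/mL against M. tuberculosis H37Rv (ATCC 27294), broth microdilution in BACTEC 12B medium. Read-out is % growth inhibition versus controls. At least 90% inhibition counted as active.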

Mus musculus [5] = assay: Neurotoxicity in mouse at 300 mg/kg after 0.5 hrs; type: toxicity, organism-based; set-up: dose 300 mg/kg; conditions: in vivo; outline: as §1
[6] = Lipophilicity, log P of the compound; type: physicochemical; conditions: octanol/water
Outline: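 log P calculated with ACD algorithm and database statistics; not measured experimentally.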

[7] = system: Mycobacterium tuberculosis; assay: Antimycobacterial activity against Mycobacterium tuberculosis H37Rv by broth microdilution assay; type: functional
Outline: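 M. tuberculosis H37Rv (ATCC 27294) grown in BACTEC 12B medium, broth microdilution. MIC taken as the lowest concentration giving a 90% reduction in fluorescence relative to controls. Rifampin served as reference drug.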

Liver [8] = assay: Stimulation of respiration in rat liver mitochondria assessed as effect on swelling at 5 uM; type: functional
Outline: (§2)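 Rat liver mitochondria isolated by differential centrifugation (respiratory control ratio 5–7). Swelling of fresh mitochondria followed at 30 °C in 125 mM sucrose, 65 mM KCl, 10 mM Hepes, 5 mM potassium phosphate, 1 mM MgCl2, pH 7.2, with 5 mM succinate. Compounds tested at 5, 10 and 100 μM; DMSO solvent control.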

[9] = system: Mycobacterium tuberculosis; assay: Antimycobacterial activity against Mycobacterium tuberculosis H37Rv at 12.5 ug/ml by broth microdilution assay; type: functional
Outline: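 Primary screen against M. tuberculosis H37Rv (ATCC 27294) at a single concentration of 12.5 µg/mL in BACTEC 12B medium by broth microdilution. Growth inhibition expressed as % relative to controls. Hydrochloride salt used where applicable.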

Liver [10] = assay: Stimulation of respiration in rat liver mitochondria assessed as effect on swelling at 10 uM; type: functional; outline: as §2
Liver [11] = assay: Stimulation of respiration in rat liver mitochondria assessed as effect on swelling at 100 uM; type: functional; outline: as §2
Rattus norvegicus = assay: Neurotoxicity in rat at 30 mg/kg, po after 0.25 hrs; type: toxicity, organism-based; set-up: dose 30 mg/kg, route oral; conditions: in vivo
Outline: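 Rats dosed orally at 30 or 50 mg/kg and examined for neurotoxicity 0.25, 0.5, 1, 2 and 4 h after dosing. Four animals per group, with three rats at one 0.5 h time point.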

SMILES	Activity (Mus musculus [1])	Activity (Mus musculus [2])	Activity (Mus musculus [3])	inhibition at 6.25 µg/mL [4]	Activity (Mus musculus [5])	logP ([6]; read-out: logP)	MIC [7]	Activity (Liver [8])	inhibition at 12.5 µg/mL [9]	Activity (Liver [10])	Activity (Liver [11])	logP [6]	Activity (Rattus norvegicus)
CCN(CC)CCOc1ccc(C(=O)O)cc1.Cl	Non-toxic	Non-toxic	Non-toxic	12%	Non-toxic	2.9							
O=C1/C(=C/c2ccc([N+](=O)[O-])cc2)CNC/C1=C\c1ccc([N+](=O)[O-])cc1	Non-toxic	Non-toxic	Non-toxic		Non-toxic		0.2 µg/mL (≈ 0.547 µM)	inactive	100%	inactive	inactive	5.3	
CCN(CC)CCOc1ccc(C(=O)N2C/C(=C\c3ccc([N+](=O)[O-])cc3)C(=O)/C(=C/c3ccc([N+](=O)[O-])cc3)C2)cc1.Cl				34%								6.5	
O=C1/C(=C/c2ccccc2)CN(C(=O)c2ccccc2)C/C1=C\c1ccccc1				0%		5.5							
Cl.O=C1/C(=C/c2ccc([N+](=O)[O-])cc2)CN(C(=O)c2ccc(OCCN3CCOCC3)cc2)C/C1=C\c1ccc([N+](=O)[O-])cc1	Non-toxic	Non-toxic	Non-toxic	100%		5	6.25 µg/mL						
Cl.O=C1/C(=C/c2ccc(Cl)cc2)CN(C(=O)c2ccc(OCCN3CCCCC3)cc2)C/C1=C\c1ccc(Cl)cc1				86%								8.1	
Cl.O=C1/C(=C/c2ccccc2)CNC/C1=C\c1ccccc1	Non-toxic	Non-toxic	Non-toxic		Non-toxic		3.13 µg/mL		99%			5.7	
Cc1ccc(/C=C2\CN(C(=O)c3ccc(OCCN4CCCCC4)cc3)C/C(=C\c3ccc(C)cc3)C2=O)cc1.Cl	Non-toxic	Non-toxic		100%	Non-toxic		3.13 µg/mL					8	
CN(C)CCOc1ccc(C(=O)N2C/C(=C\c3ccc(Cl)cc3)C(=O)/C(=C/c3ccc(Cl)cc3)C2)cc1.Cl	Non-toxic	Non-toxic	Non-toxic	100%	Non-toxic		1.56 µg/mL					7	
CN(C)CCOc1ccc(C(=O)N2C/C(=C\c3ccccc3)C(=O)/C(=C/c3ccccc3)C2)cc1.Cl	Non-toxic	Non-toxic	Non-toxic	98%	Non-toxic		1.56 µg/mL	inactive		inactive	inactive	5.9	Non-toxic
Cl.O=C1/C(=C/c2ccc([N+](=O)[O-])cc2)CN(C(=O)c2ccc(OCCN3CCCCC3)cc2)C/C1=C\c1ccc([N+](=O)[O-])cc1		Non-toxic		100%			3.13 µg/mL					6.6	
CCN(CC)CCOc1ccc(C(=O)N2C/C(=C\c3ccc(Cl)cc3)C(=O)/C(=C/c3ccc(Cl)cc3)C2)cc1.Cl	Non-toxic	Non-toxic	Non-toxic	37%	Non-toxic							8	
CC[N+](C)(CC)CCOc1ccc(C(=O)N2C/C(=C\c3ccc(Cl)cc3)C(=O)/C(=C/c3ccc(Cl)cc3)C2)cc1.[I-]	Non-toxic	Non-toxic	Non-toxic	23%	Non-toxic	3.2							
Cc1ccc(/C=C2\CNC/C(=C\c3ccc(C)cc3)C2=O)cc1	Non-toxic	Non-toxic	Non-toxic	0%	Non-toxic							6.6	
CCN(CC)CCOc1ccc(C(=O)N2C/C(=C\c3ccc(C)cc3)C(=O)/C(=C/c3ccc(C)cc3)C2)cc1.Cl	Non-toxic	Non-toxic	Non-toxic	100%	Non-toxic		3.13 µg/mL					7.9	
CC[N+](C)(CC)CCOc1ccc(C(=O)N2C/C(=C\c3ccc(C)cc3)C(=O)/C(=C/c3ccc(C)cc3)C2)cc1.[I-]	Toxic	Non-toxic	Non-toxic	81%		3.1							
Cc1ccc(/C=C2\CN(C(=O)c3ccc(OCCN4CCOCC4)cc3)C/C(=C\c3ccc(C)cc3)C2=O)cc1.Cl	Non-toxic	Non-toxic	Non-toxic	100%	Non-toxic	6.3	0.78 µg/mL						
Cl.O=C1/C(=C/c2ccc(Cl)cc2)CNC/C1=C\c1ccc(Cl)cc1	Non-toxic	Non-toxic	Non-toxic		Non-toxic		6.25 µg/mL		99%			6.8	
CO[C@H]1/C=C/O[C@@]2(C)Oc3c(C)c(O)c4c(O)c(c(/C=N/N5CCN(C)CC5)c(O)c4c3C2=O)NC(=O)/C(C)=C\C=C\[C@H](C)[C@H](O)[C@@H](C)[C@@H](O)[C@@H](C)[C@H](OC(C)=O)[C@@H]1C [RIFAMPIN]							0.07 µg/mL (≈ 0.0851 µM)						
CC[N+](C)(CC)CCOc1ccc(C(=O)N2C/C(=C\c3ccccc3)C(=O)/C(=C/c3ccccc3)C2)cc1.[I-]	Toxic	Toxic	Toxic	0%	Toxic	2.2							
Cl.O=C1/C(=C/c2ccccc2)CN(C(=O)c2ccc(OCCN3CCCCC3)cc2)C/C1=C\c1ccccc1				100%			6.25 µg/mL					7.1	
Cl.O=C1/C(=C/c2ccccc2)CN(C(=O)c2ccc(OCCN3CCOCC3)cc2)C/C1=C\c1ccccc1	Non-toxic	Non-toxic	Non-toxic	100%		5.4	6.25 µg/mL						
COc1ccc(C(=O)N2C/C(=C\c3ccc(Cl)cc3)C(=O)/C(=C/c3ccc(Cl)cc3)C2)cc1	Non-toxic	Non-toxic		47%	Non-toxic	6							
Cc1ccc(/C=C2\CN(C(=O)c3ccc(OCCN(C)C)cc3)C/C(=C\c3ccc(C)cc3)C2=O)cc1.Cl	Non-toxic	Non-toxic		100%	Non-toxic		3.13 µg/mL					6.8	

— ChEMBL document CHEMBL1157157, “N-Aroyl-3,5-bis(benzylidene)-4-piperidones: a novel class of antimycobacterial agents” (Bioorg Med Chem, 2008)
